Screens from PubChem.
ARFGAP1 inh = inhibitors of rat ARFGAP1 GAP activity, primary screen, biochemical, fluorescence polarization, GDP tracer | ADP-ribosylation factor GTPase-activating protein 1 (Rattus norvegicus), Q62848 | Arfgap1-stimulated ARF1 GTP hydrolysis, GDP FP detection | inhibition, % at 16.5 µM | 360,000 compounds, 0.26% hits | AID 651572, 2012;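 active = inhibition above a per-plate limit, mean inhibition of low control wells plus 3 SD, cut at about 25% in these data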;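 note: 0% = DMSO wells with enzyme and 100% = wells lacking Arfgap1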
Target sequence (Q62848 1-136 limits assumed): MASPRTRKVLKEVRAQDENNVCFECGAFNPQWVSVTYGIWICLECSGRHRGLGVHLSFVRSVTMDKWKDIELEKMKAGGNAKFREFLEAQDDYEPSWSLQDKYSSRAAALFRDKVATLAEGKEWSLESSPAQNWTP
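Material: truncated rat Arfgap1 GAP domain; Incubation: compound-enzyme preincubation 20 min, reaction 120 min, detection 60 min, 25 °C; Read-out: percent inhibition of Arfgap1-stimulated GTP hydrolysis; Technique: FP, GDP Alexa 633 tracer displaced from anti-GDP antibody, 620/688 nm; Controls: No-Arfgap1 wells (100%) versus DMSO full-reaction wells (0%); Replication: single well per compound.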
ASAP1 GAP inh = inhibitors of human ASAP1 ArfGAP activity, primary screen, biochemical, fluorescence polarization. Arf-GAP with SH3 domain, ANK repeat and PH domain-containing protein 1 (Homo sapiens), …. ASAP1-stimulated ARF1 GTP hydrolysis, GDP FP detection. inhibition, % at 16.5 µM. 360,000 compounds, 0.19% hits; in the data active = inhibition above about 25%;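 note: 0% = vehicle with enzyme and substrate and 100% = no enzyme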
VIM-2 inh = VIM-2 metallo-beta-lactamase inhibitors, primary screen, biochemical, epi-absorbance readout, Pseudomonas aeruginosa enzyme; inhibition, % at 5.6 µM; 290,000 compounds, 0.89% hits; purified VIM-2, nitrocefin hydrolysis, epi-absorbance fluorescence;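 active = inhibition above the mean of all tested compounds plus 3 SD, cutoff set per screening run, cut at about 7.5% in these data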;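 note: red hydrolysis product quenches plate fluorescence so inhibitors raise well fluorescence; 0% = enzyme with DMSO and 100% = DMSO without enzyme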
Calb FLC = C. albicans growth inhibition with fluconazole, primary screen, CaCi-2 strain, Alamar Blue fluorescence; C. albicans CaCi-2 + fluconazole, 48 h; growth inhibition, % (concentration not given with the values); 300,000 compounds, 0.57% hits;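 active = growth inhibition above about 58% in most replicates, limit read from the data, passing the limit was not always enough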;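 note: all wells also contain fluconazole at 8 µg/ml as a sub-toxic cotreatment; 0% = median of DMSO wells and 100% = median of geldanamycin control wells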
IMP-1 inh = IMP-1 metallo-beta-lactamase inhibitors, primary screen, biochemical, epi-absorbance readout, Pseudomonas aeruginosa enzyme; metallo-beta-lactamase IMP-1 (Pseudomonas aeruginosa); purified IMP-1, nitrocefin hydrolysis, epi-absorbance fluorescence; inhibition, % at 5.6 µM; 290,000 compounds, 0.45% hits; AID 1556, 2009;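 active = inhibition above the mean plus 3 SD of all compounds in the same screening run, cut at about 4.5% in these data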;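 note: 0% = IMP-1 with DMSO and 100% = DMSO wells lacking enzyme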
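System: Purified recombinant IMP-1 metallo-beta-lactamase enzyme | Measured by: Fluorescence quenching readout, ex 480/em 530 nm | Replication: Singlicate | Incubation: 15 min preincubation plus 25 min reaction at 25 °C | Evaluation: Percent inhibition from optical density relative to buffer-blank wells | Benchmarks: DMSO with and without IMP-1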
PHOSPHO1 block = PubChem AID 1565; Phosphoethanolamine/phosphocholine phosphatase (Homo sapiens), Q8TCT1; 290,000 compounds, 1.1% hits; recombinant PHOSPHO1, absorbance phosphatase assay; inhibition, % at 13.3 µM; in the data active = inhibition above about 60%
Target sequence (Q8TCT1 whole entry, looked up): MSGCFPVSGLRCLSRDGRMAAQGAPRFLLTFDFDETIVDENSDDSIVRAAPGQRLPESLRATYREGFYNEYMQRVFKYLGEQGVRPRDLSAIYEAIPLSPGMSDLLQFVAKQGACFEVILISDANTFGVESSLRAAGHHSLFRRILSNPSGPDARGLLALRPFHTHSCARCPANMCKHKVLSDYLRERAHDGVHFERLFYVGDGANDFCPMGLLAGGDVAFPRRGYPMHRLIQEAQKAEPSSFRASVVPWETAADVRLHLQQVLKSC
* marks the source's active call; other numbers are inactive results; ? = inconclusive; . = no result given. Only some compounds are listed: those with a hit (about 2.6% of all), similar ones and a draw of the others.

SMILES	ARFGAP1 inh	ASAP1 GAP inh	VIM-2 inh	Calb FLC	IMP-1 inh	PHOSPHO1 block
COc1ccc(NC(=O)CSc2nnc3n2CCCCC3)cc1OC	-9	7	.	.	.	.
C[N+](C)(C)C/C=C1/COCO1	0	5	-1	5	2	90*
COc1ccc(Cc2nn3c(Cn4nnc5ccccc54)nnc3s2)cc1	-4	-15	0	-10	0	69*
Cc1cc(N/N=C/c2ccc(O)cc2)c2cccc(C)c2n1	18	6	12*	1	-1	-21
Cc1c(CCC(=O)O)c(=O)oc2c(C)c3occ(-c4ccc(Cl)cc4)c3cc12	-29	-19	7	4	5.3*	-7
C/C(=N\Nc1ccc(Cl)cc1)c1c(O)cc(C)oc1=O	-18	-2	-6	125*	-5	-82
CC(/C=C/c1ccco1)=N/NC(=O)CNc1ccccc1C	-10	12	-3	-27	-2	-10
COc1cccc(NC(=O)CN(C)C(=O)c2ccc(N3CCOCC3)c([N+](=O)[O-])c2)c1	13	3	.	-4	.	.
Cc1cc2nc(C)n(CCCNC(=O)Nc3ccc(C#N)cc3)c2cc1C	-7	-15	-3	3	1	60*
Cn1cc(-c2nnc(-c3ccccc3)o2)c2ccccc21	-11	19	0	9	4.9*	54
CN(C)S(=O)(=O)c1cccc(NC(=S)Nc2cccc3cnccc23)c1	20	-7	12*	18	1	41
O=C(N/N=C/c1ccc(Cl)cc1Cl)c1ccc2nc[nH]c2c1	1	0	-1	?	8.8*	-50
Cc1c(C(=O)OCC(=O)N2CC(C)OC(C)C2)oc2ccc(Br)cc12 (stereo unspecified)	-12	12	-1	21	1	-2
N/C(=N\OC(=O)c1ccccc1Br)c1ccc([N+](=O)[O-])cc1	-16	-16	-2	-1	12*	41
O=C(Nc1nnc(SCc2ccc(Cl)cc2)s1)c1cnccn1	-8	-13	-4	80*	-1	-2
COc1ccc(NC(=O)N(C)C[C@@H]2OCc3cnnn3CCCC(=O)N([C@H](C)CO)C[C@@H]2C)cc1	-1	14	.	.	.	.
Cn1nc(C(C)(C)C)cc1NC(=O)C1(C)CCN1C(=O)c1ccccc1CCc1ccccc1 (stereo unspecified)	-1	3	.	.	.	.
CCCN1CCN(CCCNC(=O)c2cc3c(=O)oc4ccc(C)cc4c3s2)CC1	0	14	12*	1	-3	18
O=c1cc(CO)oc(CN2CCCC2)c1O	-21	-2	-1	-3	8.3*	12
Cc1c(CC(=O)O)c(=O)oc2c(C)c(OCc3ccc(F)cc3F)ccc12	13	1	-1	8	-1	29
CCCCC(=O)N(C)c1c(C)nc2ccc(C(=O)Nc3cccc(OC)c3)cn12	-7	-9	.	.	.	.
c1ccc(-c2nn3cnnc3c3ccccc23)cc1	-8	5	11*	3	-2	36
CCn1c(SCc2cccc(F)c2)nnc1-c1ccncc1	-2	-5	1	-8	-1	52
COCCNC(=S)N(C)[C@H]1C[C@H]2c3[nH]c4ccccc4c3CCN2C(=O)[C@H]1[C@H](C)O	7	-6	.	.	.	.
COc1ccc(CC(=O)Nc2cccc3ccccc23)cc1OC	10	-29	-2	-4	0	19
SMILES	ARFGAP1 inh	ASAP1 GAP inh	VIM-2 inh	Calb FLC	IMP-1 inh	PHOSPHO1 block
CCN1CCCC1CNC(=O)c1cc2c(C)nc3ccccc3c2o1 (stereo unspecified)	-6	2	8.2*	12	1	6
NC(=O)c1ccc(Cl)c2ccccc12	17	0	-1	0	15*	46
COc1cccc(C(=O)N[C@H](C(=O)N2CCC[C@H]2C(=O)NC2CCCC2)C2CCCCC2)c1	13	-6	.	.	.	.
Cc1noc(C)c1Cn1c(C)c(C(=O)NCc2ccc3c(c2)OCCO3)sc1=O	-4	1	.	.	.	.
O=C(O)c1ccc2c(c1)[C@@H]1C=CC[C@@H]1[C@H](c1ccccn1)N2	-21	-22	-2	110*	5.6*	.
O=C(CSc1nc2ccsc2c(=O)n1CC1CCC(C(=O)O)CC1)c1ccc(F)cc1 (stereo unspecified)	-4	0	-3	-26	-7	-26
COCCn1c(C)cc(C(=O)CSc2cc(C)c3ccccc3n2)c1C	7	-13	0	-7	5.7*	-26
O=C(C1CCC(=O)N(C2CCCC2)C1)N1CCN(Cc2cccc(F)c2)CC1 (stereo unspecified)	5	5	-3	5	-4	75*
CCCc1ccc(-c2ccc(/C=C/C(=O)O)cc2)nc1	-3	-18	-2	15	-1	-12
C=CCCC1CN(Cc2ccc(OC)cc2)S(=O)(=O)c2c(Oc3ccc(C)cc3)cccc2O1 (stereo unspecified)	5	7	.	.	.	.
Cc1cc(N2CCN(S(C)(=O)=O)C[C@H]2C)ccc1N1CCN(Cc2ccccc2)[C@H](C)C1	-5	-4	.	.	.	.
CC(C(=O)N1CCCCC1)N(C)CC(=O)Nc1ccc(Cl)cc1 (stereo unspecified)	3	-1	-3	-32	-3	-52
CCOC(=O)[C@]12CCCC=C1N(Cc1cccc3ccccc13)C(=O)[C@H](CC(=O)NCc1cccs1)C2	-13	11	.	.	.	.
CC1(C(=O)NC2CCCC2)CCC(=O)N1CCc1c[nH]c2ccccc12 (stereo unspecified)	9	12	.	.	.	.
OCc1cccc(-c2cnc3c(Nc4cccc(OC(F)(F)C(F)F)c4)nccn23)c1	-7	-10	.	.	.	.
CCCCOC(=O)CSC1=C(C#N)C(c2ccccc2OCC)C(C#N)C(=O)N1 (stereo unspecified)	.	.	3	7	1	36
O=C(Sc1cccc2cccnc12)c1ccccc1Br	14	-5	-4	112*	-3	15
CCOC(=O)C1=CCC(c2ccccc2C)N(S(=O)(=O)c2ccc(C)cc2)C1 (stereo unspecified)	5	-5	.	.	.	.
Cc1ccc(Cl)cc1NC(=O)N(C)CCOC(=O)Nc1cccc(Cl)c1	8	13	.	.	.	.
CCN(CC)C(=O)CSc1nc(O)c(Cc2ccccc2)c(=O)n1-c1ccc(C)cc1	-8	-4	-1	-3	-2	6
CCOC(=O)c1cnc2c3c(noc13)CCC2	-4	3	.	.	.	.
COc1cccc(N(CC(=O)NCCSCc2ccco2)S(=O)(=O)c2ccccc2)c1	-3	1	1	-7	5.0*	31
